Results taken from ChEMBL document CHEMBL1124413, “Quinazoline antifolate thymidylate synthase inhibitors: nitrogen, oxygen, sulfur, and chlorine substituents in the C2 position” (J Med Chem, 1989).
≈ marks a conversion by molar mass, not a printed value.

Tests used:
L1210 = assay: Tested for inhibition of L1210 mouse leukemia cell growth in culture; type: functional, cell-based
Method in brief: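 L1210 mouse leukemia cells were grown in culture with the test agent. The result was expressed as IC50, the concentration that inhibits cell growth by 50%.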

[1] = Compound was tested for its solubility in 0.20 M aqueous NaH2PO4 initially at pH 7; type: ADME; conditions: 0.20 M aqueous NaH2PO4, pH 7
[2] = Compound was tested for its solubility in 0.01 M aqueous NaH2PO4 initially at pH 7; type: ADME; conditions: 0.01 M aqueous NaH2PO4, pH 7
Method in brief: (§1)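 Compound was dissolved to saturation in 0.01 M aqueous NaH2PO4 adjusted initially to pH 7. Solubility was reported as mg/mL, and the pH reached by the saturated solution was recorded.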

[3] = pH attained by the compound at saturation after dissolving in 0.01 M aqueous NaH2PO4 initially at pH 7; type: ADME; conditions: buffer; method in brief: as §1
[4] = pH attained by the compound at saturation after dissolving in 0.20 M aqueous NaH2PO4 initially at pH 7; type: ADME; conditions: buffer
Dihydrofolate reductase = molecular target: T1, Dihydrofolate reductase (Homo sapiens, UniProt P00374); assay: Effect against dihydrofolate reductase (DHFR)
T1 sequence (P00374 whole entry): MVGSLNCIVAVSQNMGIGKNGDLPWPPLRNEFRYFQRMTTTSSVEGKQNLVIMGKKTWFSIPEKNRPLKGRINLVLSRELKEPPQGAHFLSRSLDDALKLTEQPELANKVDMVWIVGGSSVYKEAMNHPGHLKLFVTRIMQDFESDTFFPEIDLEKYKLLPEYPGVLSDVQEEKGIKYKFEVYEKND

Row | Structure (SMILES) | IC50 (L1210) [µM] | also measured
1 | C#CCN(Cc1ccc2nc(NCC(=O)O)nc(O)c2c1)c1ccc(C(=O)NC(CCC(=O)O)C(=O)O)cc1 (stereo not drawn) | > 100 | –
2 | C#CCN(Cc1ccc2nc(Cl)nc(O)c2c1)c1ccc(C(=O)NC(CCC(=O)O)C(=O)O)cc1 (stereo not drawn) | 67 | –
3 | C#CCN(Cc1ccc2nc(Oc3ccccc3)nc(O)c2c1)c1ccc(C(=O)NC(CCC(=O)O)C(=O)O)cc1 (stereo not drawn) | > 100 | –
4 | C#CCN(Cc1ccc2nc(OC)nc(O)c2c1)c1ccc(C(=O)NC(CCC(=O)O)C(=O)O)cc1 (stereo not drawn) | 1.9 | solubility [1]: 6600 µg/mL (≈ 13400 µM); solubility [2]: 1200 µg/mL (≈ 2440 µM); pH [3]: 4.93; pH [4]: 5.67
5 | COc1nc(O)c2cc(CN(CCO)c3ccc(C(=O)NC(CCC(=O)O)C(=O)O)cc3)ccc2n1 (stereo not drawn) | 7.3 | –
6 | C#CCN(Cc1ccc2[nH]c(N)nc(=O)c2c1)c1ccc(C(=O)NC(CCC(=O)O)C(=O)O)cc1 (stereo not drawn) | 3.4 | solubility [1]: 60 µg/mL (≈ 126 µM); solubility [2]: 50 µg/mL (≈ 105 µM); pH [3]: 5.76; pH [4]: 6.78
7 | COc1nc(O)c2cc(CN(CCCO)c3ccc(C(=O)NC(CCC(=O)O)C(=O)O)cc3)ccc2n1 (stereo not drawn) | 80 | –
8 | C#CCN(Cc1ccc2nc(S)nc(O)c2c1)c1ccc(C(=O)NC(CCC(=O)O)C(=O)O)cc1 (stereo not drawn) | 60 | –
9 | C#CCN(Cc1ccc2nc(SC)nc(O)c2c1)c1ccc(C(=O)NC(CCC(=O)O)C(=O)O)cc1 (stereo not drawn) | 13 | –
10 | C#CCN(Cc1ccc2nc(NCCO)nc(O)c2c1)c1ccc(C(=O)NC(CCC(=O)O)C(=O)O)cc1 (stereo not drawn) | 47 | –
11 | C#CCN(Cc1ccc2nc(NCCN)nc(O)c2c1)c1ccc(C(=O)NC(CCC(=O)O)C(=O)O)cc1 (stereo not drawn) | 97 | –
12 | C#CCN(Cc1ccc2nc(NCCN(C)C)nc(O)c2c1)c1ccc(C(=O)NC(CCC(=O)O)C(=O)O)cc1 (stereo not drawn) | > 100 | –
13 | C#CCN(Cc1ccc2nc(NCC)nc(O)c2c1)c1ccc(C(=O)NC(CCC(=O)O)C(=O)O)cc1 (stereo not drawn) | > 100 | –
14 | COc1nc(O)c2cc(CNc3ccc(C(=O)NC(CCC(=O)O)C(=O)O)cc3)ccc2n1 (stereo not drawn) | 6.4 | Ki (Dihydrofolate reductase): ~0.6 µM
15 | C=CCN(Cc1ccc2nc(OC)nc(O)c2c1)c1ccc(C(=O)NC(CCC(=O)O)C(=O)O)cc1 (stereo not drawn) | 16 | –
16 | C#CCN(Cc1ccc2nc(OCC)nc(O)c2c1)c1ccc(C(=O)NC(CCC(=O)O)C(=O)O)cc1 (stereo not drawn) | > 100 | –
17 | C#CCN(Cc1ccc2nc(-n3ccnc3)nc(O)c2c1)c1ccc(C(=O)NC(CCC(=O)O)C(=O)O)cc1 (stereo not drawn) | > 100 | –
18 | C#CCN(Cc1ccc2nc(OCCO)nc(O)c2c1)c1ccc(C(=O)NC(CCC(=O)O)C(=O)O)cc1 (stereo not drawn) | > 100 | –
19 | COc1nc(O)c2cc(CN(CCF)c3ccc(C(=O)NC(CCC(=O)O)C(=O)O)cc3)ccc2n1 (stereo not drawn) | 17 | –
20 | C#CCN(Cc1ccc2nc(N(C)C)nc(O)c2c1)c1ccc(C(=O)NC(CCC(=O)O)C(=O)O)cc1 (stereo not drawn) | > 100 | –
21 | C#CCN(Cc1ccc2nc(OCCOC)nc(O)c2c1)c1ccc(C(=O)NC(CCC(=O)O)C(=O)O)cc1 (stereo not drawn) | 100 | –
22 | CCN(Cc1ccc2nc(OC)nc(O)c2c1)c1ccc(C(=O)NC(CCC(=O)O)C(=O)O)cc1 (stereo not drawn) | 12 | –
23 | COc1nc(O)c2cc(CN(C)c3ccc(C(=O)NC(CCC(=O)O)C(=O)O)cc3)ccc2n1 (stereo not drawn) | 7 | –
24 | C#CCN(Cc1ccc2nc(NC)nc(O)c2c1)c1ccc(C(=O)NC(CCC(=O)O)C(=O)O)cc1 (stereo not drawn) | 24 | –
